Data: ChEMBL document CHEMBL4406880, “Design, synthesis, and bioactivity of dihydropyrimidine derivatives as kinesin spindle protein inhibitors” (Bioorg Med Chem, 2019)

Key:
Assay type in all cases: functional
[1] = system: NCI-H322M; assay: Growth inhibition of human NCI-H322M cells incubated for 48 hrs by sulforhodamine B assay
Summary of the method: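 NCI-60 five-dose assay, SRB end-point, same culture conditions. Compound is tested at tenfold dilutions of 0.01, 0.1, 1, 10 and 100 µM for 48 h at 37 °C, with DMSO/PBS vehicle controls. Percentage growth at each concentration is taken against untreated cells and a time-zero plate. GI50 is 50% net growth decrease, TGI is total growth inhibition, and LC50 is 50% loss of initial cells.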

[2] = system: SK-MEL-2; assay: Growth inhibition of human SK-MEL-2 cells incubated for 48 hrs by sulforhodamine B assay; conditions: SK-MEL-2, 48 h
Summary of the method: (§1)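 NCI-60 five-dose SRB assay. Cells were exposed for 48 h to tenfold dilutions of 0.01, 0.1, 1, 10 and 100 µM, in RPMI 1640 with 5% FBS. Plates fixed with TCA at the time of drug addition served as the time-zero reference. GI50 is the concentration giving a 50% reduction in net growth. TGI is total growth inhibition. LC50 is a net 50% loss of the initial cells.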

[3] = system: SK-OV-3; assay: Growth inhibition of human SKOV3 cells incubated for 48 hrs by sulforhodamine B assay; conditions: SK-OV-3, 48 h; summary of the method: as §1
[4] = system: CAKI-1; assay: Growth inhibition of human Caki1 cells incubated for 48 hrs by sulforhodamine B assay; conditions: CAKI-1, 48 h
Summary of the method: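 NCI-60 five-dose mode: five tenfold dilutions (0.01, 0.1, 1, 10, 100 µM) are applied for 48 h to cells in RPMI 1640 with 5% FBS at 37 °C. Endpoint is TCA fixation with sulforhodamine B read at 515 nm. % growth comes from the 0 h and control absorbances. GI50 is the concentration giving a 50% reduction in net cell growth.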

[5] = system: MCF7; assay: Growth inhibition of human MCF7 cells incubated for 48 hrs by sulforhodamine B assay; conditions: MCF7, 48 h
Summary of the method: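 NCI-60 five-dose SRB assay in RPMI 1640 with 5% FBS, 37 °C, 5% CO2. Compound given at five tenfold dilutions, 0.01–100 µM, for 48 h. Adherent cells fixed with TCA, suspension cells with 16% final TCA. Bound SRB read at 515 nm and growth calculated against time-zero and untreated controls. GI50 taken from dose–response curves as the concentration giving a 50% decrease in net cell growth.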

[6] = system: U-251; assay: Growth inhibition of human U251 cells assessed as cell viability at 100 uM incubated for 48 hrs by sulforhodamine B assay; conditions: U-251, 48 h, read-out: Activity
[7] = system: HCT-116; assay: Growth inhibition of human HCT116 cells assessed as cell viability at 100 uM incubated for 48 hrs by sulforhodamine B assay; conditions: HCT-116, 48 h, read-out: Activity
[8] = system: MDA-MB-468; assay: Growth inhibition of human MDA-MB-468 cells assessed as cell viability at 1 uM incubated for 48 hrs by sulforhodamine B assay; conditions: MDA-MB-468, 48 h, read-out: Activity
[9] = system: SK-MEL-2; assay: Growth inhibition of human SK-MEL-2 cells assessed as cell viability at 1 uM incubated for 48 hrs by sulforhodamine B assay; conditions: SK-MEL-2, 48 h, read-out: Activity
[10] = system: U-251; assay: Growth inhibition of human U251 cells assessed as cell viability at 1 uM incubated for 48 hrs by sulforhodamine B assay; conditions: U-251, 48 h, read-out: Activity
[11] = system: SNB-19; assay: Growth inhibition of human SNB19 cells assessed as cell viability at 1 uM incubated for 48 hrs by sulforhodamine B assay; conditions: SNB-19, 48 h, read-out: Activity
[12] = system: HCT-116; assay: Growth inhibition of human HCT116 cells assessed as cell viability at 1 uM incubated for 48 hrs by sulforhodamine B assay; conditions: HCT-116, 48 h, read-out: Activity
[13] = system: NCI-H23; assay: Growth inhibition of human NCI-H23 cells assessed as cell viability at 1 uM incubated for 48 hrs by sulforhodamine B assay; conditions: NCI-H23, 48 h, read-out: Activity
[14] = system: MDA-MB-231; assay: Growth inhibition of human MDA-MB-231 cells assessed as cell viability at 0.1 uM incubated for 48 hrs by sulforhodamine B assay; conditions: MDA-MB-231, 48 h, read-out: Activity
[15] = system: MCF7; assay: Growth inhibition of human MCF7 cells assessed as cell viability at 0.1 uM incubated for 48 hrs by sulforhodamine B assay; conditions: MCF7, 48 h, read-out: Activity
[16] = system: OVCAR-3; assay: Growth inhibition of human OVCAR3 cells assessed as cell viability at 0.1 uM incubated for 48 hrs by sulforhodamine B assay; conditions: OVCAR-3, 48 h, read-out: Activity
[17] = system: M14; assay: Growth inhibition of human M14 cells assessed as cell viability at 0.1 uM incubated for 48 hrs by sulforhodamine B assay; conditions: M14, 48 h, read-out: Activity
[18] = system: HCT-116; assay: Growth inhibition of human HCT116 cells assessed as cell viability at 0.1 uM incubated for 48 hrs by sulforhodamine B assay; conditions: HCT-116, 48 h, read-out: Activity
[19] = system: UO-31; assay: Growth inhibition of human UO31 cells assessed as cell viability at 0.001 uM incubated for 48 hrs by sulforhodamine B assay relative to control; conditions: UO-31, 48 h, read-out: Activity
[20] = system: UACC-62; assay: Growth inhibition of human UACC62 cells assessed as cell viability at 0.001 uM incubated for 48 hrs by sulforhodamine B assay relative to control; conditions: UACC-62, 48 h, read-out: Activity
[21] = system: SNB-19; assay: Growth inhibition of human SNB19 cells assessed as cell viability at 0.001 uM incubated for 48 hrs by sulforhodamine B assay relative to control; conditions: SNB-19, 48 h, read-out: Activity
[22] = system: SF-268; assay: Growth inhibition of human SF268 cells assessed as cell viability at 0.001 uM incubated for 48 hrs by sulforhodamine B assay relative to control; conditions: SF-268, 48 h, read-out: Activity
[23] = system: NCI-H23; assay: Growth inhibition of human NCI-H23 cells assessed as cell viability at 0.001 uM incubated for 48 hrs by sulforhodamine B assay relative to control; conditions: NCI-H23, 48 h, read-out: Activity
[24] = system: Hs-578T; assay: Growth inhibition of human Hs 578T cells assessed as cell viability at 100 uM incubated for 48 hrs by sulforhodamine B assay; conditions: read-out: Activity
[25] = system: T47D; assay: Growth inhibition of human T47D cells assessed as cell viability at 100 uM incubated for 48 hrs by sulforhodamine B assay; conditions: read-out: Activity
[26] = read-out: LC50 (the source's name)
[27] = read-out: pLC50 (the source's name) (converted)

**Q.** Which results are given for `CC1=C(C(=O)OCc2ccccc2)C(c2ccc3c(c2)OCO3)n2c(nc3ccccc32)N1` (racemic)?
**A.** LC50 (concentration killing 50% of initial cells) ([1]; read-out: LC50): > 100 µM; TGI ([1]; read-out: TGI): > 100 µM; LC50 (concentration killing 50% of initial cells) ([1]; read-out: pLC50 (converted)): > 100 µM; TGI ([1]; read-out: pTGI): > 100 µM; GI50 ([2]; read-out: GI50): 1.29 µM; LC50 ([2]; read-out: LC50): > 100 µM; TGI ([2]; read-out: TGI): > 100 µM; GI50 ([2]; read-out: pGI50 (converted)): 1.29 µM; LC50 ([2]; read-out: pLC50 (converted)): > 100 µM; TGI ([2]; read-out: pTGI): > 100 µM; GI50 ([3]; read-out: GI50): 0.47 µM; CC50 [3, 26]: > 100 µM; TGI ([3]; read-out: TGI): > 100 µM; GI50 ([3]; read-out: pGI50 (converted)): 0.468 µM; CC50 [3, 27]: > 100 µM; TGI ([3]; read-out: pTGI): > 100 µM; GI50 ([4]; read-out: GI50): 0.28 µM; CC50 [4, 26]: > 100 µM; TGI ([4]; read-out: TGI): > 100 µM; GI50 ([4]; read-out: pGI50 (converted)): 0.282 µM; CC50 [4, 27]: > 100 µM; TGI ([4]; read-out: pTGI): > 100 µM; GI50 ([5]; read-out: GI50): 0.32 µM; CC50 [5, 26]: > 100 µM; TGI ([5]; read-out: TGI): > 100 µM; GI50 ([5]; read-out: pGI50 (converted)): 0.316 µM; CC50 [5, 27]: > 100 µM; TGI ([5]; read-out: pTGI): > 100 µM; viability at 100 µM [6]: 3%; viability at 100 µM [7]: 18%; viability at 1 µM [8]: -9%; viability at 1 µM [9]: 52%; viability at 1 µM [10]: 26%; viability at 1 µM [11]: 35%; viability at 1 µM [12]: 26%; viability at 1 µM [13]: 54%; viability at 0.1 µM [14]: 98%; viability at 0.1 µM [15]: 87%; viability at 0.1 µM [16]: 85%; viability at 0.1 µM [17]: 90%; viability at 0.1 µM [18]: 100%; viability at 0.001 µM [19]: 86%; viability at 0.001 µM [20]: 90%; viability at 0.001 µM [21]: 94%; viability at 0.001 µM [22]: 91%; viability at 0.001 µM [23]: 93%; viability at 100 µM [24]: -24%; viability at 100 µM [25]: 34%
